In ChEMBL document CHEMBL1148427, “Diastereoselective synthesis and configuration-dependent activity of (3-substituted-cycloalkyl)glycine pyrrolidides and thiazolidides as dipeptidyl peptidase IV inhibitors” (Bioorg Med Chem Lett, 2004):

Key:
[1] = Inhibitory activity against human aminopeptidase P
Dipeptidyl peptidase 4 = Dipeptidyl peptidase 4 (Homo sapiens, UniProt P27487); test: Inhibitory activity against human recombinant Dipeptidylpeptidase IV
Outline: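 Human recombinant enzyme run in a fluorometric assay with Gly-Pro-AMC as substrate. Cleavage releases fluorescent 7-amino-4-methylcoumarin, which is read to give IC50 values.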

Dipeptidyl peptidase 2 = Dipeptidyl peptidase 2 (Homo sapiens, UniProt Q9UHL4); test: Inhibitory activity against human quiescent cell proline dipeptidase

Sequence of Dipeptidyl peptidase 4 (P27487 whole entry): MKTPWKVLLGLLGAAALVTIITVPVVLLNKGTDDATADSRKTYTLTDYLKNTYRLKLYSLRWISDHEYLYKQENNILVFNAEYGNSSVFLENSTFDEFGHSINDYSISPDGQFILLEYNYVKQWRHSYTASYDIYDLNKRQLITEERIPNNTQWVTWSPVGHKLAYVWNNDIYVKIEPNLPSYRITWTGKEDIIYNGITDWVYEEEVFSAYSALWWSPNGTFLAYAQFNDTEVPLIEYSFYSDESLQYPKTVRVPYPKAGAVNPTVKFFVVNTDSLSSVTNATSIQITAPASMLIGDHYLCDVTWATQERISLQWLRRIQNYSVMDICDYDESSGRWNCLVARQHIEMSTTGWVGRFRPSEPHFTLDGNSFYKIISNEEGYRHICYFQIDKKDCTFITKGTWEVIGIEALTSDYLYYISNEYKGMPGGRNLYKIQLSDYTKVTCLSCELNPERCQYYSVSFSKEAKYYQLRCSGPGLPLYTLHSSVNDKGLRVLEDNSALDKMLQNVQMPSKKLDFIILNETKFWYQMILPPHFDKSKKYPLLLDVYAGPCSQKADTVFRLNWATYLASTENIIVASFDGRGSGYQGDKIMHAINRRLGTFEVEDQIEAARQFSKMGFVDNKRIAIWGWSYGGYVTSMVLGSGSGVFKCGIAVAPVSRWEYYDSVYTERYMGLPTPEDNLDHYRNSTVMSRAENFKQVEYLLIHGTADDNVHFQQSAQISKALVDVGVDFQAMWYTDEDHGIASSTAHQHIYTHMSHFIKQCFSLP

Row | SMILES | IC50 [1] | IC50 (Dipeptidyl peptidase 4) | IC50 (Dipeptidyl peptidase 2)
1 | N[C@H](C(=O)N1CCCC1)[C@@H]1CC[C@@H](NS(=O)(=O)c2ccc(S(N)(=O)=O)cc2)C1 | > 100000 nM | 46 nM | 2300 nM
2 | N[C@H](C(=O)N1CCSC1)[C@H]1CC[C@@H](OC(=O)Nc2ccc(Cl)c(Cl)c2)C1 | > 100000 nM | 280 nM | 14 nM
3 | N[C@H](C(=O)N1CCCC1)[C@@H]1CC[C@@H](NC(=O)Nc2cccc3ccccc23)C1 | > 100000 nM | 94 nM | 430 nM
4 | COC1=N[C@H](C(C)C)C(OC)=N[C@H]1[C@H]1CC[C@@H](O)C1 | > 100000 nM | – | –
5 | O=C(N[C@H](C(=O)N1CCCC1)[C@@H]1CC[C@@H](OC(=O)c2ccc([N+](=O)[O-])cc2)C1)OCc1ccccc1 | > 100000 nM | – | –
6 | N[C@H](C(=O)N1CCCC1)[C@H]1CC[C@H](NS(=O)(=O)c2ccc(S(=O)(=O)C(F)(F)F)cc2)C1 | > 100000 nM | 220 nM | 110 nM
7 | COC1=N[C@H]([C@@H]2CC[C@H](O)C2)C(OC)=N[C@H]1C(C)C | > 100000 nM | – | –
8 | N[C@H](C(=O)N1CCCC1)[C@H]1CC[C@H](NS(=O)(=O)c2ccc(S(N)(=O)=O)cc2)C1 | > 100000 nM | 83 nM | 22 nM
9 | N[C@H](C(=O)N1CCCC1)[C@H]1CC[C@H](NS(=O)(=O)c2ccc(C(=O)O)cc2)C1 | > 100000 nM | 72 nM | 12000 nM
10 | N[C@H](C(=O)N1CCCC1)[C@H]1CC[C@@H](NC(=O)c2cccc3ccccc23)C1 | > 100000 nM | 230 nM | 990 nM
11 | COc1ccc(NC(=O)O[C@H]2CC[C@H]([C@H](N)C(=O)N3CCCC3)C2)cc1 | > 100000 nM | 270 nM | 1400 nM
12 | N[C@H](C(=O)N1CCCC1)[C@@H]1CC[C@H](OC(=O)Nc2ccc(I)cc2)C1 | > 100000 nM | 670 nM | 250 nM
13 | N[C@H](C(=O)N1CCCC1)[C@@H]1CC[C@H](NC(=O)Nc2cccc3ccccc23)C1 | > 100000 nM | 440 nM | 1300 nM
14 | COC1=N[C@@H](C(C)C)C(OC)=NC1 | > 100000 nM | – | –
15 | COC1=N[C@H](C(C)C)C(OC)=NC1 | > 100000 nM | – | –
16 | COC(=O)[C@@H](NC(=O)OC(C)(C)C)[C@H]1CC[C@@H](O)C1 | > 100000 nM | – | –
17 | COC(=O)[C@H](NC(=O)OC(C)(C)C)[C@H]1CC[C@@H](O)C1 | > 100000 nM | – | –
18 | COC1=N[C@H](C(C)C)C(OC)=N[C@H]1[C@H]1CCC(=O)C1 | > 100000 nM | – | –
19 | COC(=O)[C@H](NC(=O)OCc1ccccc1)[C@@H]1CC[C@H](O)C1 | > 100000 nM | – | –
20 | COC1=N[C@H](C(C)C)C(OC)=N[C@H]1[C@H]1CCCC(O)C1 (some centres undefined) | > 100000 nM | – | –

Second part, the compound after the results:

Row | IC50 [1] | IC50 (Dipeptidyl peptidase 4) | IC50 (Dipeptidyl peptidase 2) | SMILES
21 | > 100000 nM | – | – | COC(=O)[C@@H](NC(=O)OCc1ccccc1)[C@@H]1CC[C@H](O)C1
22 | > 100000 nM | 180 nM | 260 nM | N[C@H](C(=O)N1CCCC1)[C@H]1CC[C@H](OC(=O)Nc2ccc(I)cc2)C1
23 | > 100000 nM | – | – | O=C(N[C@H](C(=O)N1CCCC1)[C@@H]1CC[C@H](O)C1)OCc1ccccc1
24 | > 100000 nM | 110 nM | 820 nM | N[C@H](C(=O)N1CCCC1)[C@@H]1CC[C@@H](OC(=O)Nc2ccc(I)cc2)C1
25 | > 100000 nM | 420 nM | 440 nM | COc1ccc(NC(=O)O[C@H]2CCC[C@H]([C@H](N)C(=O)N3CCSC3)C2)cc1
26 | > 100000 nM | 110 nM | 270 nM | N[C@H](C(=O)N1CCCC1)[C@H]1CC[C@@H](NC(=O)Nc2cccc3ccccc23)C1
27 | > 100000 nM | – | – | O=C(N[C@H](C(=O)N1CCCC1)[C@@H]1CC[C@@H](O)C1)OCc1ccccc1
28 | > 100000 nM | 110 nM | 5000 nM | N[C@H](C(=O)N1CCCC1)[C@@H]1CC[C@@H](NS(=O)(=O)c2ccc(C(=O)O)cc2)C1
29 | > 100000 nM | – | – | COC1=N[C@H](C(C)C)C(OC)=N[C@H]1[C@H]1CC[C@H](O)C1
